# M1 ag = M1 muscarinic receptor agonists, primary screen, CHO-M1 cells, Fluo-4 calcium, agonist mode. Muscarinic acetylcholine receptor M1. Fluo-4 calcium fluorescence; active compounds read high. B-score at 10 µM. AID 626, 2007. 3% of 64,000 active;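 active = fluorescence rise, raw or as B-score row- and column-corrected plate score, outside the 99.7% band of its plate's samples, either direction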
# D1 allo mod = D1 CRE-luciferase signal change, two-sided – cell-based, HEK293 D1, dopamine EC30, D1 allosteric modulator project, primary screen. D(1A) dopamine receptor (Homo sapiens), P21728. dopamine EC30 potentiation; actives deviate in either direction. B-score at 10 µM. 5.9% of 58,000 active. AID 641, 2007;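 active = luminescence count or its row- and column-corrected plate score outside the 99.7% band of the plate's sample wells, on either side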
# Target sequence (P21728 whole entry, looked up): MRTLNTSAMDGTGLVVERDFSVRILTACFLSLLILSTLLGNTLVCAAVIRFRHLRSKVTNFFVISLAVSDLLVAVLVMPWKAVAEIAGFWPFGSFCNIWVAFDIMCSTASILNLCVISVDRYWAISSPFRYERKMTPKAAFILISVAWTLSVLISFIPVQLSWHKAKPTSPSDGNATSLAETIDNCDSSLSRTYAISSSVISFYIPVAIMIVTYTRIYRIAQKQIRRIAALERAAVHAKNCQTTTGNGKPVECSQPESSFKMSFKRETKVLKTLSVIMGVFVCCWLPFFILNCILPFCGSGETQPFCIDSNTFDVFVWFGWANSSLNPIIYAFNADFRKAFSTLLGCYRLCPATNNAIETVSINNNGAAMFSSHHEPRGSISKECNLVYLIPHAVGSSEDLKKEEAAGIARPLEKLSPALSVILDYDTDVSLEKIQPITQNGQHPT
# Htt clearance = clearance of mutant huntingtin inclusions, primary screen, imaging, HeLa Exon1htt(103Q)mCFP, confocal imaging. 0.42% of 47,000 active. aggregate imaging; zero = plate's median compound well. AID 853, 2007. inhibition, % at 1.5 µM;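 active = inhibition of aggregate fluorescence above about 70%, also judged a hit by eye on the cell image, limit read from the data, passing the limit was not always enough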;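 note: cells exposed to compound for three days before fixation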
# SF-1 act = activators of human SF-1, primary screen, cell-based, CHO-K1, Gal4-SF-1 LBD, luciferase luminescence. Steroidogenic factor 1 (Homo sapiens), Q13285. CHO-K1 Gal4-SF-1 LBD luciferase reporter; % increase over DMSO SF-1-specific signal. activation, % at 10 µM. 1.9% of 65,000 active. AID 522, 2006;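 active = activation above the mean activation of all tested compounds plus 3 SD, cut at about 50% in these data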
#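 Assay system: CHO-K1 cells co-transfected with Gal4 DBD–human SF-1 LBD, 5xGal4 luciferase reporter / Input: 4,000 cells per well / Incubation: 20 h compound exposure at 37 °C after 1 h cell settling / Detection: SteadyLite luciferase luminescence / Control set: DMSO negative control and −SF1 background wells / Replication: one test per compound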
# RORA act = activators of orphan receptor RORA, primary screen, cell-based, luminescence; CHO-K1 Gal4-RORA LBD luciferase reporter; percent increase over mock-subtracted basal signal; activation, % at 10 µM; 1.5% of 65,000 active;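 active = activation above the mean of all tested compounds plus 3 SD, cut at about 49% in these data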;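 note: 0% = DMSO-treated RORA cells and 100% = added signal equal to DMSO minus mock-transfected cells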
# M1 antag = antagonists of rat M1 muscarinic receptor. Muscarinic acetylcholine receptor M1 (Rattus norvegicus), P08482. CHO-M1 cells, Fluo-4 calcium, ACh EC80 antagonist mode; active compounds read low. B-score at 10 µM. 3.4% of 64,000 active;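 active = calcium fluorescence response, raw or row-and-column corrected B-score, differing from the plate sample mean either way at a set confidence level, mostly lower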
# Active calls of the source: *; nt = not tested or not shown. An excerpt weighted towards active compounds, which were near 11% of everything screened.
SMILES,M1 ag,D1 allo mod,Htt clearance,SF-1 act,RORA act,M1 antag
C=CCc1c(C)c(C#N)c2nc3ccccc3n2c1N1CCN(C)CC1,-0.042,16*,nt,24,18,1.1
CCn1c(-c2ccc(N(C)C)cc2)nc2ccccc21,-0.57,-4.9*,31,19,88*,-0.96
Cc1cccc(-n2ncc3c(NCc4ccco4)ncnc32)c1,0.45,nt,nt,93*,72*,0.059
Cc1ccc(-c2nc3ccccc3[nH]2)s1,-0.57,-2.1,-13,39,50*,0.22
Cc1c(CCO)c(=O)n(-c2ccccc2)n1S(=O)(=O)c1c(Cl)cc(Cl)cc1Cl,nt,nt,38,nt,nt,nt
CCOC(=O)CSc1nnc([C@@H](NC(=O)OC(C)(C)C)C(C)C)o1,0.026,-0.61,nt,-20,-12,-0.0043
Cc1onc(-c2ccccc2Cl)c1C(=O)N1CCCc2ccccc21,-0.079,-0.66,nt,5,0,-0.83
COc1cccc(N2CCN(C(=O)c3ccc4nc(N5CCCCC5)sc4c3)CC2)c1,1.2,nt,-123,89*,78*,-0.17
CCn1c(C(=O)OC)cc2c1ccn2-c1ccc(F)cc1,-0.54,-0.1,-12,53*,60*,-0.00049
Cc1cc(C)c(N2C(=NC(=O)CCCC(=O)O)SC3CS(=O)(=O)CC32)c(C)c1 (configuration not stated),-0.082,-0.038,nt,1,-15,0.36
COc1ccc(CNc2ccc(-c3ccc(OC)cc3)nn2)cc1,0.13,nt,29,80*,40,-0.26
Cc1nnc(SCC(=O)N2CCCCC2)s1,-0.16,-0.57,0,2,7,-0.63
Cc1c(C(=O)OCC2CCCO2)[nH]c2c1C(=O)CC(c1ccco1)C2 (configuration not stated),0.45,-1.1,nt,4,56*,-0.12
CCn1c(-c2ccc(N)cc2)nc2ccccc21,0.5,-0.81,3,37,50*,1.2
OCCOCCNc1ncnc2c1cnn2-c1ccc(Cl)cc1,1.2,nt,nt,64*,7,0.079
COc1ccc(-c2ccc(-c3nnn(CC(C)=O)n3)cc2)cc1,0.26,-1.4,7,90*,38,-0.38
CC(=O)Nc1ccc(Nc2ncnc3c2cnn3-c2ccccc2)cc1,-0.0075,-0.68,25,33,55*,-0.046
COc1ccc(OC)c(NS(=O)(=O)c2ccc(NC(=O)C3COc4ccccc4O3)cc2)c1 (configuration not stated),-0.21,0.42,nt,nt,nt,-0.2
Nc1nnc(Cc2ccc(Cl)cc2)s1,0.012,0.1,nt,-2,-9,0.15
COCC(=O)n1nc(NCc2ccc(OC)cc2)nc1NCc1ccc(OC)cc1,0.82,1.5,nt,0,-18,1.2
CCOc1ccccc1NC(=O)c1ccc(NC(=O)c2ccco2)cc1,nt,nt,21,nt,nt,nt
O=C(O)CNS(=O)(=O)c1ccc(F)cc1,0.16,-0.52,-72,-9,12,0.11
CCn1c(Oc2ccc(Oc3ncc(Cl)cc3Cl)cc2)nc2c1c(=O)n(C)c(=O)n2C,-0.81,-0.25,nt,6,-12,2.3
Cc1cc2nc(C3CCN(CC4COc5ccccc5O4)CC3)[nH]c2cc1C (configuration not stated),0.73,0.27,nt,-2,-18,-0.85
O=S(=O)(c1ccc(Oc2ccccc2)cc1)N1CCOCC1,-0.6,-0.22,nt,-10,-18,-0.0075
O=C(O)c1ccccc1C(=O)N1CCN(c2cccc(Cl)c2)CC1,nt,nt,3,4,13,nt
COc1ccccc1N1CCN(CCCNC(=O)Nc2ccccc2)CC1,0.29,-4.8*,34,-5,-18,0.18

# Assay outcomes from PubChem BioAssay.
